# Only some compounds are listed: those with a hit (about 1.4% of all), similar ones and a draw of the others.
# ABCB6 inh MLPCN = inhibitors of human ABC transporter ABCB6 | K562-ABCB6 porphyrin accumulation, flow cytometry, 1 h; active compounds read low | fluorescence ratio to DMSO, % at 10 µM | 0.19% of 360,000 active | AID 602162;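 active means fluorescence ratio to DMSO below 75%, the collection mean minus 3 SD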;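 further: signal is porphyrin accumulated inside mitochondria; 100% equals median channel fluorescence of DMSO control wells; lower ratio means ABCB6 inhibition with less porphyrin fluorescence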
# CHT allo act = human CHT allosteric activation; CHT-expressing cells, membrane potential dye, choline EC20; active compounds read high; LV-AA mutant CHT in HEK293 cells; AID 488977; 0.49% of 310,000 active; B-score at 10 µM; Q9GZV3;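 active means initial fluorescence not abnormally high and integrated response B-score, plate-corrected, over 3 SD above library mean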
# Target sequence (Q9GZV3 whole entry, looked up): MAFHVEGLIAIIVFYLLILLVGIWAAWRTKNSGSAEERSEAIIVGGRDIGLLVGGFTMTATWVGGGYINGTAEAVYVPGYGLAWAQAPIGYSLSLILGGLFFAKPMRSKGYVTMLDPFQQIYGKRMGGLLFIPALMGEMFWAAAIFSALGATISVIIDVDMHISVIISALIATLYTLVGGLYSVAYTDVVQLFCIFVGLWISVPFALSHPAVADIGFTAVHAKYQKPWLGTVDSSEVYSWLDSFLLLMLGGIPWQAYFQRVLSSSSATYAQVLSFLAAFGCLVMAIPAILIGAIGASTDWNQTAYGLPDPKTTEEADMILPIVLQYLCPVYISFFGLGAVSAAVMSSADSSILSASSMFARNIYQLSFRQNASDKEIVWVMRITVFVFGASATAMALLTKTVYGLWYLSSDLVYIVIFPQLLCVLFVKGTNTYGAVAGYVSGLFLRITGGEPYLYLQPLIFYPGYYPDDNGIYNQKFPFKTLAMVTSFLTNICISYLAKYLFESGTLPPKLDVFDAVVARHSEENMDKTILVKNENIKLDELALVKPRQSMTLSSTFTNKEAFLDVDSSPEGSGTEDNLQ
# TNAP inh hiacc = blocks human TNAP under high phosphate acceptor concentration | AID 1135 | inhibition, % at 20 µM | 0.03% of 200,000 active | P05186 | purified TNAP, CDP-star luminescence, 1 M DEA;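 active means over 50% inhibition of tissue-nonspecific alkaline phosphatase at 20 µM in the single-dose screen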;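 further: plate controls were DMSO wells for no effect and EDTA-quenched wells as full inhibition for full effect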
# TNAP act hiacc = activators of human TNAP at high phosphate acceptor concentration. P05186. purified TNAP, CDP-star luminescence, 1 M DEA, 30 min; active compounds read high; 0 = EDTA background, 1 = DMSO-only activity. activation factor at 20 µM. 200,000 tested, under 10 active. AID 1136;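 active means activation factor at least 2 at 20 µM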
#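 Dosing: 20 µM single point. System: human TNAP. Amount: TNAP 1/800 final. Incubation: 30 min, room temperature. Read-out: TNAP activation factor scaled between EDTA and DMSO control wells. Signal: luminescence from CDP-star hydrolysis. Medium: 1 M DEA, pH 9.8, Mg2+, Zn2+. Control set: EDTA negative control, DMSO positive control.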
# TNAP inh noacc = blocks human TNAP activity with no phosphate acceptor present. inhibition, % at 20 µM. AID 1012. 0.26% of 200,000 active. P05186. purified TNAP, CDP-star luminescence, 30 min;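 active means tissue-nonspecific alkaline phosphatase inhibition above about 50% at 20 µM in the single-dose screen, limit read from the data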;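 further: 0% = DMSO negative control and 100% = EDTA positive control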
# CHT inh = human CHT choline transport inhibition | Q9GZV3 | CHT-expressing cells, membrane potential dye, choline response; active compounds read low | B-score at 10 µM | 0.86% of 310,000 active;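 active means B-score over 3 SD under the library average, and starting fluorescence ratio not unusually high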;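 further: choline stimulus applied at its EC90 after an EC20 pre-addition; B-score computed on integrated fluorescence ratio after choline addition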
# CHT inh conf = confirmation of human choline transporter CHT inhibitors. 70% of 2,400 active. shares compounds with CHT inh. AID 493221. CHT-expressing cells, choline membrane potential dye; LV-to-AA substituted CHT, HEK293 cells. CHT activity remaining % of control (active compounds read low), % at 10 µM;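 active means choline transporter activity left, mean of duplicates at 10 µM, below buffer-only control mean minus 3 SD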;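 further: depolarization triggered by choline at its EC90 following an EC20 pre-addition; 0% = hemicholinium-3 full block and 100% = buffer-only control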
# HEK293 CHT ctr = activity in parental HEK293 cells lacking CHT; membrane potential dye, choline response; active = decrease or increase beyond buffer ±3SD; shares compounds with CHT inh; 4% of 2,400 active; AID 493222; membrane potential ratio readout (active if shifted either direction beyond buffer ±3SD; no single direction) at 10 µM;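 further: parental cells lack the transporter so any hit is non-specific; ratio is peak minus trough fluorescence over baseline after EC90 choline challenge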
# The depositor's hits bear a star; i = inactive; . = no result given.
SMILES,ABCB6 inh MLPCN,CHT allo act,TNAP inh hiacc,TNAP act hiacc,TNAP inh noacc,CHT inh,CHT inh conf,HEK293 CHT ctr
CC1(C)Cc2cccc(OCC(=O)Nc3cc(S(C)(=O)=O)ccc3Cl)c2O1,97,.,.,.,.,.,.,.
O=C(Nc1ccc(NS(=O)(=O)c2ccccc2)cc1)c1ccccc1Cl,96,.,.,.,.,.,.,.
COc1ccc(N2CCN(C(=O)c3cc(-c4cccs4)nc4ccccc34)CC2)cc1,92,i,-2,1,-9,-6.1*,i,i
CC1(C)c2ccccc2-n2c1cc1oc(=O)cc(O)c1c2=O,96,i,.,.,.,i,.,.
CCOC(=O)c1cnc[nH]c1=O,89,.,.,.,.,.,.,.
O=C(Cc1ccccc1)NS(=O)(=O)c1ccccc1,90,.,.,.,.,.,.,.
S=c1[nH]nc(-c2ccccn2)n1/N=C/c1cccc(Cl)c1,92,i,1,1,38,-5.7*,i,i
O=C(Nc1cc(C(F)(F)F)ccc1-n1cncn1)c1ccc([N+](=O)[O-])o1,110,i,.,.,.,-6.1*,33%*,i
CCCNC(=O)N1CCCC(C(=O)c2cccc(Cl)c2)C1 (configuration not stated),98,i,0,1,-5,-5.2*,60%*,i
Cc1cc(=O)n2nc(N3CCCC(C(=O)NC4CCC(C)CC4)C3)sc2n1 (configuration not stated),95,i,.,.,.,i,.,.
O=C(Cc1ccc(S(=O)(=O)N2CCOCC2)s1)Nc1ccc(N2CCOCC2)cc1,94,i,-3,1,-3,-5.1*,i,i
Cc1cc2c(cc(C(=O)N3CCC(C(=O)NC4CCCC4)CC3)n2Cc2c(F)cccc2Cl)o1,97,i,.,.,.,-6.6*,i,i
COc1cc(Br)ccc1NC(=O)c1ccccc1-c1ccccc1C(=O)O,96,i,.,.,.,-5.4*,i,i
CCN(CC)S(=O)(=O)c1ccc(OC)c(NC(=S)Nc2ccc(C)c(C)c2)c1,99,i,1,1,-38,-6*,53%*,i
N=c1n(Cc2ccc(Cl)cc2)c2ccccc2n1CC(O)COc1ccccc1 (configuration not stated),98,i,-8,1.1,-42,-9.2*,46%*,i
CCc1nc2ccc(C(=O)Nc3cccc(NS(C)(=O)=O)c3)cn2c1N(C)C(=O)c1cccc(OC)c1,104,.,.,.,.,.,.,.
O=C(Cc1ccc(NC(=O)C2CCCN(C(=O)C3CC3)C2)cc1)Nc1cccc(C(=O)N2CCCCC2)c1 (configuration not stated),97,.,.,.,.,.,.,.
O=C1O[C@@H](c2ccccc2)C[C@@H](O)C(=O)CCc2ccccc21,97,.,.,.,.,.,.,.
CCN(CC)S(=O)(=O)c1cc(C(=O)N2CCc3ccccc32)ccc1Cl,91,i,1,1,-7,-5.8*,67%*,i
CN1CCN(C(=O)CCN2C(=O)c3ccccc3C2=O)CC1,100,i,-5,1,-5,i,.,.
O=C1COc2ccc(S(=O)(=O)N3CCN(c4ccccc4F)CC3)cc2N1,101,i,.,.,.,i,.,.
CN(Cc1ccccc1)C(=O)COC(=O)CCC(=O)c1ccc(F)cc1,98,.,.,.,.,.,.,.
CCc1nn(C(C)C(=O)NC(C)CCc2ccco2)c(=O)c2cc3occc3n12 (configuration not stated),114,i,0,1,-6,-5.9*,49%*,-14*
O=C(NCc1ccco1)c1cnc2n(c1=O)CCS2,102,i,-6,1.1,2,i,.,.
Cc1cc(NS(=O)(=O)c2ccc(NC(=O)/C=C/c3c(F)cccc3Cl)cc2)no1,85,i,.,.,.,i,.,.
SMILES,ABCB6 inh MLPCN,CHT allo act,TNAP inh hiacc,TNAP act hiacc,TNAP inh noacc,CHT inh,CHT inh conf,HEK293 CHT ctr
Oc1c(Br)cc(Br)cc1/C=N/c1nc2c(s1)CCCC2,.,i,.,.,.,-12*,57%*,i
CCc1oc(C(=O)O)cc1COC,95,i,-7,1.1,0,-11*,i,i
COc1ccccc1NC(=O)/C(C#N)=C/c1ccc(OCCN2CCOCC2)c(OC)c1,95,i,.,.,.,-6*,i,i
C=CCn1c(SCc2ccc(F)cc2)nc2c1c(=O)[nH]c(=O)n2C,99,i,-4,1,-17,-6*,i,i
CCOC(=O)C1(Cc2ccccc2)CCCN(Cc2ccncc2)C1 (configuration not stated),101,i,-4,1,-8,i,.,.
COc1ccc(C(=O)COC(=O)CCn2nnc(-c3cccs3)n2)cc1,97,i,0,1,0,i,.,.
COc1ccc(-c2cc(C(=O)Nc3cccc(O)c3)no2)cc1,98,i,.,.,.,i,.,.
O=C(NC1CCCCCCC1)c1ccc(CNc2c(N3CCOCC3)c(=O)c2=O)cc1,99,i,-3,1,-8,-9.4*,13%*,i
CCn1ncc(Br)c1C(=O)NC(C)c1ccccc1 (configuration not stated),108,i,-6,1.1,-8,-5.8*,i,i
Fc1ccc(-c2nc3c(-c4ccccc4)cnn3cc2CCN2CCOCC2)cc1,104,i,0,1,-1,-10*,22%*,i
Cc1cc(O)c(CN2CCN(S(=O)(=O)c3cccs3)CC2)cc1C(C)C,97,.,.,.,.,.,.,.
CCc1cc(=O)oc2cc(C)cc(OC(C)C(=O)NCCN3CCOCC3)c12 (configuration not stated),95,i,.,.,.,i,.,.
CCOC(=O)c1ccc(CC(=O)c2ccc(O)cc2O)o1,92,i,-3,1,-10,-6*,68%*,i
CCCCCCn1c(SCC(=O)NC2CCS(=O)(=O)C2)nc2ccccc2c1=O (configuration not stated),101,.,.,.,.,.,.,.
O=C(c1nn(-c2ccccc2)c(=O)c2ccccc12)N1CCN(c2ccccn2)CC1,104,i,-2,1,9,-6*,i,i
O=C1NC(=O)/C(=C/c2cccc3ccccc23)S1,104,i,.,.,.,-5*,62%*,i
